Sampled rows, rich in hits. Any-hit rate of the full collection: about 1.2%.
proCasp7 act = procaspase-7 activators, primary screen, counter-screen for procaspase-3 activator project, biochemical, absorbance, HTS, human | Caspase-7 (Homo sapiens), P55210 | recombinant procaspase-7, Ac-DEVD-pNA absorbance 405 nm; D23A/D198A/D206A triple mutant, cannot self-cleave; scale: DMSO 0, 5 µM enzyme 100 | activation, % at 8.5 µM | hit rate 0.093% among 330,000;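 active means percent activation above the screen-wide mean plus 3 SD, cut at about 25% in these data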
Target sequence (P55210 whole entry D23A/D198A/D206A): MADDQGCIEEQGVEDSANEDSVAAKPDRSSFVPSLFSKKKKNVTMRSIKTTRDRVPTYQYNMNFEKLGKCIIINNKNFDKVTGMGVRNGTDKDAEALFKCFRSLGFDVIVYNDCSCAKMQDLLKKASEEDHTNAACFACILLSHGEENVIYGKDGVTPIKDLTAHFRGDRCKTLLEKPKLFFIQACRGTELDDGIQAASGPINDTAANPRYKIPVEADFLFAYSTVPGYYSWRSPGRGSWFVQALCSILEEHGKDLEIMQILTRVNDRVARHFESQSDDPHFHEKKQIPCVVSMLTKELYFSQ
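Assay system: Uncleavable procaspase-7 mutant enzyme | Input: 2 µM procaspase-7 mutant as dispensed | Timing: 1 h compound preincubation, 2 h substrate cleavage, 25 °C | Repeats: One well per compound | Control set: DMSO wells as 0%, DMSO with 5 µM added PC-7 as 100% | Technique: Epi-absorbance of released pNA at 405 nm, two timepoints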
procasp3 activ = activators of human procaspase-3 D3A mutant, primary screen, biochemical, absorbance, PC-3 D3A mutant, single concentration. Caspase-3 (Homo sapiens), P42574. recombinant procaspase-3 D3A, Ac-DEVD-pNA absorbance 405 nm. activation, % at 8.5 µM. hit rate 0.11% among 330,000. AID 463141, 2010;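 active means activation above the mean of all tested compounds plus 3 SD, cut at about 21% in these data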;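 further: 0% = DMSO alone and 100% = DMSO wells spiked with extra 5 µM PC-3 D3A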
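Assay system: Autoprocessing-dead procaspase-3 D3A mutant enzyme; also added: Ac-DEVD-pNA; doses: one concentration, 8.5 µM nominal, 0.8% DMSO; times: 1 h compound preincubation, 2 h substrate hydrolysis at 25 °C; technique: 405 nm absorbance of p-nitroaniline, reads at 0 and 120 min; measure: % activation between DMSO and enzyme-spiked controls; repeats: single replicate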
Lipid droplet = inhibitors of hepatocyte lipid droplet formation, primary screen, imaging, high-throughput imaging, BODIPY stain. AML12 mouse hepatocytes, oleate lipid droplets. inhibition, % at 6.5 µM. hit rate 0.4% among 240,000;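 active means lipid droplet intensity inhibited by at least 50%, with more than 500 cells counted; inconclusive means wells with under 300 cells, treated as cytotoxic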
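Test system: AML12 mouse liver cells; schedule: overnight exposure; technique: high-content imaging of BODIPY-stained droplets and DAPI nuclei; read-out: % inhibition of corrected integrated BODIPY droplet signal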
FXN GAA850 act = FXN promoter activators, primary screen, cell-based, luciferase luminescence, HEK293 lucGAA850 | AID 540364, 2011 | hit rate 0.56% among 360,000 | activation, % at 6 µM | HEK293 lucGAA850 FXN promoter luciferase reporter, 24 h; percent of 10 µM SAHA response;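 active means activation above the average of all compounds screened plus 3 SD, cutoff fixed separately per campaign, cut at about 7.5% in these data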;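 further: 0% = DMSO wells and 100% = 10 µM SAHA wells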
Rce1 inhib = yeast Rce1p protease inhibitors, primary screen, biochemical, fluorescence, cell-free homogeneous; CAAX prenyl protease 2 (Saccharomyces cerevisiae (strain ATCC 204508 / S288c)), Q03530; yeast membranes, quenched prenylated peptide cleavage fluorescence; calls only; hit rate 0.27% among 290,000;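 active means fall in fluorescence gain of 50% or more versus controls, with final raw signal at or below 3038400; inconclusive means same 50% fall but final raw signal above 3038400; inactive means fall in fluorescence gain under 50%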;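 further: plate controls were neutral control wells for no effect and wells lacking membranes for full effect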
Target sequence (Q03530 whole entry, looked up): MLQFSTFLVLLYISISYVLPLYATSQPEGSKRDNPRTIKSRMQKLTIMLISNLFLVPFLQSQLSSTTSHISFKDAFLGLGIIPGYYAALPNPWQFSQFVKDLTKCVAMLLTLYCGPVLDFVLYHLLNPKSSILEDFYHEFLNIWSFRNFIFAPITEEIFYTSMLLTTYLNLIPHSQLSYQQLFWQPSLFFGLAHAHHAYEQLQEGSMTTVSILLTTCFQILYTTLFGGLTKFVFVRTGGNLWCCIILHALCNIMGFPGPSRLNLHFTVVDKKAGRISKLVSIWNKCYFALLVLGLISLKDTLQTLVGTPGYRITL
p-CIP stab down = p/CIP-EGFP fusion destabilizers, primary screen, fluorescence, F442A cells. Q05BA5. decrease of EGFP signal, % at 10 µM. 16 h. hit rate 0.01% among 290,000. AID 1984, 2009;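 active means EGFP signal decrease of at least 30% at 10 µM or well 3 SD below plate mean, unless failing retest; inactive means the rest, including hits failing retest or dose response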
Lipid drop inh = hepatocyte lipid droplet accumulation inhibitors, confirmation, imaging, AML12 mouse hepatocytes, single concentration, high-content. AID 463183, 2010. shares compounds with Lipid droplet. BODIPY lipid droplet imaging; droplets induced with 100 µM oleic acid. inhibition, % at 5.2 µM. hit rate 65% among 870;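 active means inhibition of lipid droplet metric at least 50%, with more than 300 cells in each of four replicates; inconclusive means wells under 300 cells, flagged as toxic or low count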;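 further: plate controls were DMSO with oleic acid for no effect and 5 µM Triacsin-C for full effect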
AML12 cytotox = AML12 hepatocyte cytotoxicity, counter-screen for hepatic lipid droplet formation project, imaging, DAPI nuclear morphology imaging; AML12 mouse hepatocytes; hits give high values; cells fed 100 µM oleate overnight; shares compounds with Lipid droplet; z-score at 5 µM; hit rate 3% among 870; in the data active means z-score above about 6.3;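 further: compound exposure lasted overnight at 37 °C before fixation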
PC3 D3A act = procaspase-3 activators, counter-screen for dual procaspase-3/7 activator project, biochemical, absorbance, PC-3 D3A mutant, human | activation, % at 8.5 µM | recombinant PC-3 D3A, Ac-DEVD-pNA absorbance 405 nm; aspartates 9, 28, 175 changed to alanine; 100% = enzyme control | 290 tested, under 10 active | AID 493114, 2011 | shares compounds with proCasp7 act;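 active means mean percent activation across triplicates above a set limit taken from the earlier primary procaspase-3 screen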;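 further: 0% = DMSO wells and 100% = DMSO wells with 5 µM added PC-3 D3A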
Procasp7 act = activation of procaspase-7 enzyme – biochemical, absorbance, human, dual procaspase-3/-7 activator project, confirmation; shares compounds with proCasp7 act; recombinant procaspase-7, Ac-DEVD-pNA absorbance 405 nm; D23A/D198A/D206A mutant that cannot self-cleave; activation, % at 8.5 µM; 290 tested, under 10 active;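 active means mean activation above a set limit carried over from the earlier primary screen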;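 further: 0% = DMSO only and 100% = DMSO with added 5 µM PC-7 enzyme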
GAA30 counter = GAA30 FXN promoter activators, confirmation, counter-screen for GAA850 frataxin promoter activator project, cell-based, luminescence, HEK293, lucGAA30, triplicate; shares compounds with FXN GAA850 act; activation, % at 6 µM; hit rate 66% among 1,900; HEK293 lucGAA30 FXN promoter luciferase, 24 h; DMSO = 0%, 5 µM ipriflavone = 100%;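 active means mean activation above the mean of solvent-only control wells plus 3 SD, cut at about 22% in these data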;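 further: counterscreen of GAA850 promoter hits where activity marks nonselective or luminescence artifacts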
FXN GAA850 conf = FXN GAA850 promoter activators in reporter cells, confirmation, cell-based, luminescence, HEK293 lucGAA850, triplicate | shares compounds with FXN GAA850 act | HEK293 lucGAA850 FXN promoter luciferase reporter, 24 h; 100% = activation by SAHA | activation, % at 6 µM | hit rate 86% among 1,900 | AID 588351, 2011;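 active means mean activation above a set limit taken from the primary screen, cut at about 8% in these data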;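 further: 0% = DMSO wells and 100% = 10 µM SAHA wells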
* hit, by the source's call; i = inactive; ? = inconclusive; / = no result given; + = active, no number.

SMILES | proCasp7 act | procasp3 activ | Lipid droplet | FXN GAA850 act | Rce1 inhib | p-CIP stab down | others
CN1CCCC2c3ccccc3CCC21 (configuration not stated) | / | / | / | 1 | / | /
c1ccc(-c2ccc(CN3Cc4ccccc4-n4nncc4C3)cc2)cc1 | / | / | / | -1 | / | /
CC(=O)OCC(=O)[C@H]1CC[C@H]2[C@@H]3CC[C@H]4C[C@H](O)CC[C@]4(C)[C@H]3C(=O)C[C@]12C | 3 | 6 | / | 1 | / | /
O=C(OCc1ccccc1)N1CCC2CC1c1cc(N3Cc4ccccc4-n4nncc4C3)ccc12 (configuration not stated) | / | / | / | 3 | / | /
C=CC[N+]1(C)CC[C@]23c4c5ccc(O)c4O[C@H]2C(=O)CC[C@@]3(O)[C@H]1C5 (some centres not stated) | 7 | 1 | / | 0 | + | /
Cc1ccc2c(c1)Oc1ccccc1N=C2 | / | / | / | 2 | / | /
CC(C)COC(=O)N1Cc2ccccc2-n2nncc2C1 | / | / | / | 1 | / | /
O=C(COC(=O)c1cc(Br)cc(Br)c1O)NC12CC3CC(CC(C3)C1)C2 | / | / | / | 0 | / | /
CC(C)[C@]12O[C@H]1[C@@H]1O[C@]13[C@]1(O[C@H]1C[C@H]1C4=C(CC[C@@]13C)C(=O)OC4)[C@@H]2O | 1 | 2 | 87* | / | i | -18
O=C1NC(=O)N(Cc2ccccc2)C(=O)/C1=C\C=C\c1ccco1 | -17 | -8 | -1 | 13* | i | -32 | GAA30 counter=8;FXN GAA850 conf=31*
CCOC(=O)c1c(-c2ccc(OC)cc2)oc2ccc(OC(=O)N(C)C)cc12 | 14 | -8 | -30 | -1 | + | 7
CN1CCN(c2ccc([N+](=O)[O-])c(Sc3nncn3C)c2)CC1 | -5 | -9 | 19 | -2 | + | 11
CC1CCC/C=C/C2CC(O)CC2C(O)/C=C/C(=O)O1 (configuration not stated) | -5 | -7 | 110* | -6 | i | 2 | Lipid drop inh=114*;AML12 cytotox=17*
CC(=O)[C@H]1CC[C@H]2[C@@H]3CC[C@H]4C[C@H](O)CC[C@]4(C)[C@H]3C(=O)C[C@]12C | -1 | 8 | -5 | -1 | + | -11
c1cncc(C2Nc3cccc4cccc(c34)N2)c1 | 5 | -6 | 1 | 12* | i | -6 | GAA30 counter=26*;FXN GAA850 conf=5
Cc1oc2ccc(OC(=O)N(C)C)cc2c1C(=O)OC(C)C | 2 | 6 | -2 | 2 | i | -4
CCCCCP(=O)(O)c1ccccc1 | 2 | 1 | / | 1 | i | -11
COC(=O)C1CN(C#N)N(c2ccc(Cl)cc2)C12c1ccccc1-c1ccccc12 (configuration not stated) | -14 | -4 | 131* | -15 | i | -18 | Lipid drop inh=?;AML12 cytotox=36*
COC1/C=C/C=C(\C)Cc2cc(O)c(Cl)c(c2)N(C)C(=O)CC(OC(=O)C(C)C)C2(C)OC2C(C)C2CC1(O)NC(=O)O2 (configuration not stated) | / | / | / | 19* | / | / | GAA30 counter=-17;FXN GAA850 conf=21*
CN(C)CCNC(=O)c1cccn(Cc2cccc(C(F)(F)F)c2)c1=O | 9 | -2 | 6 | 3 | + | -3
Cc1ccc(N2C(=O)NC(=O)/C(=C\C=C\c3ccco3)C2=O)cc1 | -9 | -5 | -5 | 8.0* | i | -20 | GAA30 counter=11;FXN GAA850 conf=20*
C[C@H]1CCC/C=C/C2C[C@H](O)CC2[C@H](O)/C=C/C(=O)O1 (some centres not stated) | 1 | 9 | ? | -9 | i | 17
O=[N+]([O-])c1ccc(Cl)c([N+](=O)[O-])c1 | -5 | -9 | / | 8.0* | / | / | GAA30 counter=38*;FXN GAA850 conf=78*
COc1ccc(OC(=O)N(C)C[C@H]2OCc3cnnn3CCCC(=O)N([C@H](C)CO)C[C@H]2C)cc1 | / | / | / | 0 | / | /
O=C1NC(=O)N(c2ccccc2)C(=O)/C1=C/C=C/c1ccco1 | -6 | -12 | -4 | 6 | i | -30
O=C1C=C2C=C[C@@H]3CC2(O1)[C@H]1CCCCN31 | 6 | 3 | / | 8.1* | / | / | GAA30 counter=36*;FXN GAA850 conf=14*
CC(C)CNC(=O)c1c(N)n(Cc2ccc3c(c2)OCO3)c2nc3ccccc3nc12 | 71* | -5 | 14 | 0 | i | 12 | PC3 D3A act=-29;Procasp7 act=-34
c1ccc(CN2CCN(Cc3ccc4ccccc4c3)CC2)cc1 | 6 | -4 | -2 | 0 | i | -11
Cn1cccc1/C=C1\C(=O)NC(=O)N(Cc2ccco2)C1=O | / | / | 2 | 4 | i | -13

Bioassay records as filed in PubChem BioAssay.
